A selection: hits, their analogues and other compounds. The true share with any hit is near 12%.
Lmaj promast – reduces viability of Leishmania major promastigotes | resazurin fluorescence viability | inhibition, % at 10 µM | 9% of 200,000 active | AID 1063; in the data active means inhibition above about 50%;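 further: promastigotes grown with compound for 44 hours at 28 °C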
Diaphorase act – activates diaphorase or chemically reduces, flagging diaphorase assay artifacts. activation factor at 20 µM. 0.005% of 190,000 active. AID 1229. Diaphorase/resazurin coupled assay, resorufin fluorescence, 16 min; active compounds read high; 1 = vehicle wells, 0 = NADH-free wells;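 active means diaphorase activity raised at least twofold by the compound at 20 µM; inactive means activation factor below 2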
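Material: purified diaphorase enzyme from Clostridium kluyveri / Medium: HEPES pH 7.4 buffer with MgCl2 and Tween 20 / Schedule: enzyme reaction of 16 min at room temperature / Measured by: resorufin fluorescence, excitation 544 nm, emission 590 nm / Evaluation: rise in resorufin formation, marking diaphorase activation or chemical reduction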
Diaph inh CS – inhibits diaphorase or chemically oxidizes, flagging diaphorase assay artifacts; diaphorase resazurin-to-resorufin fluorescence, NADH, 16 min; bacterial (C. kluyveri) enzyme, not human; inhibition, % at 20 µM; 0.69% of 190,000 active;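 active means primary screen inhibition at 20 µM above a set limit, cut at about 50% in these data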;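 further: plate controls were DMSO with full reaction for no effect and wells lacking NADH for full effect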
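Test system: bacterial diaphorase enzyme (C. kluyveri); Quantity: 0.14 U/mL diaphorase, enzyme working solution; Times: reaction incubation of 16 min at room temperature; Measured by: fluorescence of resorufin formed from resazurin, Ex 544/Em 590 nm; Benchmarks: positive control minus NADH, DMSO neutral control.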
Cl transport mod – modulators of human KCC2 chloride dependent transport | KCC2 cells, thallium flux FluoZin-2 fluorescence | 2.2% of 190,000 active | Q9H2X9 | B-score of Tl+ flux slope (higher = more flux/activation; lower = inhibition) at 10 µM | AID 1456;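 active means thallium flux slope and its plate-corrected score both differing from the plate sample mean at a set confidence after two filtering rounds, in either direction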;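 further: slope of fluorescence scaled to starting intensity during 10 to 20 s after thallium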
WT yeast gro inh – growth inhibition of WT yeast, mitochondrial fusion screen; mitochondrial fusion phenotypic screen, WT strain; inhibition, % at 10 µM; AID 1362; 2.1% of 190,000 active; in the data active means inhibition above about 58%; tested in S. cerevisiae
ROMK primary – modulates human ROMK potassium channel activity. 2% of 130,000 active. Tet-inducible ROMK, thallium flux fluorescence; actives lie on both sides. B-score at 10 µM;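 active means signal ratio slope over the read window, or its plate-corrected B-score, at least 3 SD from the plate mean, either direction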;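 further: B-score of the F/F0 ratio slope over 7 to 12 s after thallium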
Target sequence (P48048 whole entry, looked up): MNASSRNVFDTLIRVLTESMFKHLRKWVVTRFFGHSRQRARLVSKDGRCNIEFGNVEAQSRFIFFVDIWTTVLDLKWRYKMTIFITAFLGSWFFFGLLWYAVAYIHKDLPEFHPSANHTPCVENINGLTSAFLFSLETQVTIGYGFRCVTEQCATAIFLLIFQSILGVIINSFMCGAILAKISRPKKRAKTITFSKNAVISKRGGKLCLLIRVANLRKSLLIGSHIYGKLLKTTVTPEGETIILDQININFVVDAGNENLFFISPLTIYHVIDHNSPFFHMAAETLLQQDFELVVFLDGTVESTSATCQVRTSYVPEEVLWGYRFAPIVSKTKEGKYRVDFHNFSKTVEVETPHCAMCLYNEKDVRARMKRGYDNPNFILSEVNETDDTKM
* marks the source's active call; other numbers are inactive results; · = not tested or not shown.

SMILES	Lmaj promast	Diaphorase act	Diaph inh CS	Cl transport mod	WT yeast gro inh	ROMK primary
CCOC(=O)N1CCN(C(=O)Cc2ccsc2)CC1	-5	0.9	8	·	9	-0.043
CCC(C)NCCOc1cc(C)cc(C)c1C (stereo not drawn)	22	0.9	10	-0.19	8	0.48
Clc1ccc(-c2cc(C3CCNCC3)[nH]n2)cc1	61*	1	4	0.24	-13	·
COc1ccc(CCN(C(=O)C(F)(F)F)C(C(=O)NC2CCCCC2)c2cccs2)cc1 (stereo not drawn)	27	0.8	18	0.25	43	-0.053
COc1ccccc1N=C1SCC(=O)N1c1ccccc1OC	-4	0.9	7	1.2	5	-0.63
Cc1ccc(C)c(Nc2ncnc(N)c2[N+](=O)[O-])c1	61*	0.9	15	-0.5	-8	·
c1ccc(CN2CCC(Nc3nc(-c4ccccc4)nc4ccccc34)CC2)cc1	100*	1	0	·	-28	·
CC1=NN(c2ccccc2)C(=O)/C1=C/c1c(O)n(-c2ccc(F)c(Cl)c2)[nH]c1=O	-8	0.7	35	-8.3*	17	·
Cc1ccc(NC(=O)CCS(=O)(=O)c2ccccc2)cc1S(=O)(=O)N1CCOCC1	-3	1	4	-1.7	-5	-0.082
Oc1cccc2cc3cccc(O)c3c(O)c12	-1	0.9	8	0.18	-1	-0.28
Clc1cc(Cl)cc(CN2CCSCC2)c1	·	·	·	0.26	·	·
CCCCCCCCOC(=O)CCc1c(C)[nH]c(=S)[nH]c1=O	-4	0.9	12	1.5	10	·
CCCNc1cc(C)c(C#N)c2nc3ccccc3n12	0	0.7	26	0.28	-12	-0.4
CN1CCN(c2ccc(Cl)cc2NC(=O)C2COc3ccccc3O2)CC1 (stereo not drawn)	99*	0.9	11	-1.4	23	·
CCOP(=O)(OCC)C(Nc1cccc(C(F)(F)F)c1)c1ccc(F)cc1 (stereo not drawn)	5	0.7	27	0.3	32	0.14
CCN1C(=O)CC2(C[N+]3(C)CCC2CC3)C1=O (stereo not drawn)	-4	0.9	8	-1.1	8	1.3
O=C(CN1CC[n+]2c(-c3cccs3)csc21)c1ccc(-c2ccccc2)cc1	30	1.5	-55	3.2*	69*	-5.6*
CCOc1ccc(S(N)(=O)=O)cc1-c1nc2c(C(C)(C)C)nn(C)c2c(=O)[nH]1	·	·	·	-0.015	·	·
CN(C)c1ccc(/C=N\NC(=S)SCN2C(=O)C3CCC(C)(C2=O)C3(C)C)cc1 (stereo not drawn)	-2	0.7	30	6.4*	27	-0.48
O=C(Nc1ccccc1)c1sc(N2CCOCC2)nc1-c1ccccc1	13	0.9	12	-0.68	7	·
N#Cc1cc(-c2ccc(Cl)cc2)cnc1Sc1ccc(F)cc1	-3	1	3	0.22	1	·
O=c1[nH]c2ccccc2n2c(-c3ccncc3)nnc12	0	0.9	5	0.47	8	-0.6
CC(C)CC(=O)Nc1cccc(NC(=O)CC(C)C)n1	52*	0.9	8	0.45	-7	1.4
COc1ccc(C(=O)C2CCCN(Cc3cnc(N4CCCC4)s3)C2)cc1OC (stereo not drawn)	72*	0.9	6	·	4	0.41
O=C(Nc1ccc(CN2CCOCC2)cc1)c1ccccc1F	5	1	3	·	10	-0.061
SMILES	Lmaj promast	Diaphorase act	Diaph inh CS	Cl transport mod	WT yeast gro inh	ROMK primary
COc1ccc(CCN(Cc2cc3cc(C)c(C)cc3nc2Cl)C(=O)C2CC2)cc1	-3	0.9	11	-0.68	55	-0.39
Cc1ccc(CN=C(Nc2ccccc2)NC2CCCCC2)cc1	60*	1	1	0.16	-7	·
O=C(CSc1nc(-c2ccc(F)cc2)nc2ccc(F)cc12)Nc1cccc(C(=O)O)c1	-3	0.9	7	-0.62	7	0.18
C#CCn1c(=NC(=O)c2ccc(S(=O)(=O)N3CCCc4ccccc43)cc2)sc2cc(S(N)(=O)=O)ccc21	100*	0.8	18	0.23	7	-0.65
O=c1cc(O)c2sc(Nc3cccc(C(F)(F)F)c3)nc2[nH]1	29	0.3	66*	0.61	-2	0.57
Cc1nn(-c2ccc(F)cc2)c(C)c1CN1CCN(CCc2ccccc2)C(CCO)C1 (stereo not drawn)	79*	0.9	11	0.23	0	0.69
CCOc1ccc(C(=O)C[n+]2ccccc2C)cc1	-1	0.9	6	-0.94	-2	·
COc1ccc(C2SCC(=O)N2CCc2ccc(OC)c(OC)c2)cc1 (stereo not drawn)	-3	·	·	-1.1	26	3
COc1ccc(CNC(=O)c2cc3c(s2)CN(Cc2ccccc2)C3)cc1	1	1.1	-9	-1.3	1	0.32
COc1ccc(C2C(C#N)=C(N)Oc3cc(C)n(Cc4ccncc4)c(=O)c32)cc1 (stereo not drawn)	-1	0.8	19	0.54	-4	-1.7
Cc1cc(C)c(C)c(S(=O)(=O)NC(C(=O)O)C(C)C)c1C (stereo not drawn)	5	0.9	8	0.048	-8	1
COc1ccc(/C=C/C(=O)NC(=S)NNC(=O)c2cccnc2)cc1OC	48	0.2	82*	-1.2	8	·
CC1(C)COC(/C=C/c2ccc([N+](=O)[O-])cc2)=N1	87*	0.9	7	-0.23	9	-2
Cc1ccccc1NC(=O)CSc1nnc(-c2ccco2)c(-c2ccco2)n1	93*	0.5	49	-0.58	4	·
COc1cccc(N2C(=O)CC(N3CCN(CCN=CC4=C(O)CC(C)(C)CC4=O)CC3)C2=O)c1 (stereo not drawn)	-4	1	1	0.0015	0	1
CC(C)Cn1c(O)c(/C=C2\C=NN=C2c2ccccc2)sc1=S	13	0.7	28	0.13	63*	·
CCc1ccccc1NC(=O)CN(C)C(=O)CSc1nnc(Nc2ccc(C)cc2)s1	72*	0.9	8	-1.9	-6	·
O=C(CCCN1CCOCC1)c1ccc2c(c1)OCCO2	90*	1	4	0.48	10	1.2
Nc1cc(N)nc(SCC(=O)N2CCc3ccccc32)n1	0	0.9	8	-0.54	99*	-0.69
CCN(Cc1ccncc1)Cc1nc(-c2ccc(C(=O)OC)cc2)no1	48	1	2	0.9	-15	-0.45
CCCCNC(=S)N(C)/N=C/c1c(F)c(F)c(F)c(F)c1F	-2	0.9	11	0.24	60*	-0.85

Compound activity as filed in PubChem.
